Substitutions are numbered along the chain they refer to. Marks after values point to notes of the source that are not given here.
Key:
Assay in all cases: Agonist-induced currents, voltage clamp electrophysiology in Xenopus oocytes
Format in all cases: cell-based
[1] = molecular target: T1, N128A mutant 5-HT3 receptor (mouse 5-HT3A subunit) (Mus musculus, UniProt P23979, N128A); conditions: N128A
T1 sequence (P23979 24-483 isoform P23979-2 N128A limits assumed): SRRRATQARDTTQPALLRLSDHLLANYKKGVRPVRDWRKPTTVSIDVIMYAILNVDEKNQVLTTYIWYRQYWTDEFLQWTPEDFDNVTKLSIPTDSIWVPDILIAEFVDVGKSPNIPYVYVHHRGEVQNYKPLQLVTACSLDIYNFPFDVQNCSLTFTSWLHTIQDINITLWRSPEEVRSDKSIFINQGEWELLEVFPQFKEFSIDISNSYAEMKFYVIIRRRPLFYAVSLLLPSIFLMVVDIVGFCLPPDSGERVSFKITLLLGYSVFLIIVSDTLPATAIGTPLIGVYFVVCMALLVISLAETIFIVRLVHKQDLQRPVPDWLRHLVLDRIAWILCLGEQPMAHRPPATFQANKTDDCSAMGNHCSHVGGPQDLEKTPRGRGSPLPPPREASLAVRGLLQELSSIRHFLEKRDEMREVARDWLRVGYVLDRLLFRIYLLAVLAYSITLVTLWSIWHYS

[2] = molecular target: T2, N128D mutant 5-HT3 receptor (mouse 5-HT3A subunit) (Mus musculus, UniProt P23979, N128D); conditions: N128D
T2 sequence (P23979 24-483 isoform P23979-2 N128D limits assumed): T1 sequence (P23979 24-483 isoform P23979-2 N128A limits assumed) with A105D

[3] = molecular target: T3, N128E mutant 5-HT3 receptor (mouse 5-HT3A subunit) (Mus musculus, UniProt P23979, N128E); conditions: N128E
T3 sequence (P23979 24-483 isoform P23979-2 N128E limits assumed): T1 sequence (P23979 24-483 isoform P23979-2 N128A limits assumed) with A105E

[4] = molecular target: T4, E129H mutant 5-HT3 receptor (mouse 5-HT3A subunit) (Mus musculus, UniProt P23979, E129H)
T4 sequence (P23979 24-483 isoform P23979-2 E129H limits assumed): T1 sequence (P23979 24-483 isoform P23979-2 N128A limits assumed) with A105N, E106H

[5] = molecular target: T5, E129-Nha mutant 5-HT3 receptor (mouse 5-HT3A subunit) (Mus musculus, UniProt Q6J1J7)
T5 sequence (Q6J1J7 24-483): T1 sequence (P23979 24-483 isoform P23979-2 N128A limits assumed) with A105N, F436L
Method in brief: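 Mouse 5-HT3A receptor carrying Nha or Akp, introduced by nonsense suppression. Stage V-VI Xenopus oocytes were co-injected with 5 ng cRNA and 25 ng photodeprotected aminoacyl-tRNA. Controls received tRNA without an amino acid. At 24-72 h, agonist currents were recorded by two-electrode voltage clamp at -60 mV, 22-25 °C, in Ca-free ND96 (pH 7.5).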

Row | SMILES | nH (Hill coefficient) [1] | nH (Hill coefficient) [2] | nH (Hill coefficient) [3] | nH (Hill coefficient) [4] | EC50 [5] | nH (Hill coefficient) [5] | pEC50 [5] | EC50 [1] | pEC50 [1] | EC50 [2] | pEC50 ([2]; SR = small (<100 nA) responses) | EC50 [3] | pEC50 [3] | EC50 [4] | pEC50 [4]
1 | NCCc1c[nH]c2ccc(O)cc12 [5-HT, 5-hydroxytryptamine] | 1.34 ± 0.13 ^b | 1.63 ± 0.08 ^b | 1.48 ± 0.18 ^b | 1.07 ± 0.24 ^b | 3500 nM | 1.18 ± 0.12 ^b | 5.45 ± 0.04 |  |  |  |  |  |  |  | 
2 | N=C(N)NC(=N)Nc1cccc(Cl)c1 [mCPBG, m-chlorophenylbiguanide] | 1.33 ± 0.08 | 1.54 ± 0.15 | 1.81 ± 0.019 | 1.63 ± 0.20 | 560 nM | 1.91 ± 0.60 | 6.25 ± 0.07 | 1100 nM | 5.95 ± 0.02 | 270 nM | 6.56 ± 0.03 | 280 nM | 6.56 ± 0.03 | 370 nM | 6.43 ± 0.04
